Measured values as given in ChEMBL document CHEMBL4715736, “Identification of anticancer agents based on the thieno[2,3-b]pyridine and 1H-pyrazole molecular scaffolds” (2016).

How the values were obtained:
Format in all cases: functional
ACHN = test: Growth inhibition of human ACHN cells assessed as cell growth at 0.01 uM incubated for 48 hrs by sulforhodamine B assay relative to control; details: read-out: Activity
A498 [1] = test: Growth inhibition of human A498 cells assessed as cell growth at 1 uM incubated for 48 hrs by sulforhodamine B assay relative to control; details: read-out: Activity
Summary of the method: (§1)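 NCI Developmental Therapeutics Program NCI60 panel. Compounds that were active in the 10 µM one-dose screen went on to dose–response testing. Growth at each concentration is expressed relative to untreated control (100%). GI50 (concentration giving 50% of maximal inhibition of proliferation) and TGI (concentration giving total growth inhibition) were derived from the curves.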

A498 [2] = test: Growth inhibition of human A498 cells incubated for 48 hrs by sulforhodamine B assay; details: for CC50: read-out: LC50 (the source's name); summary of the method: as §1
T47D = test: Growth inhibition of human T47D cells assessed as cell growth at 0.1 uM incubated for 48 hrs by sulforhodamine B assay relative to control; details: read-out: Activity
LOX IMVI = test: Growth inhibition of human LOX IMVI cells assessed as cell growth at 0.1 uM incubated for 48 hrs by sulforhodamine B assay relative to control; details: read-out: Activity
SNB-75 = test: Growth inhibition of human SNB-75 cells assessed as cell growth at 1 uM incubated for 48 hrs by sulforhodamine B assay relative to control; details: read-out: Activity
HOP-92 = test: Growth inhibition of human HOP-92 cells assessed as cell growth at 0.1 uM incubated for 48 hrs by sulforhodamine B assay relative to control; details: read-out: Activity
SF-295 [3] = test: Growth inhibition of human SF-295 cells assessed as cell growth at 0.1 uM incubated for 48 hrs by sulforhodamine B assay relative to control; details: read-out: Activity
CCRF-CEM [4] = test: Growth inhibition of human CCRF-CEM cells assessed as cell growth at 100 uM incubated for 48 hrs by sulforhodamine B assay relative to control; details: read-out: Activity; summary of the method: as §1
786-0 = test: Growth inhibition of human 786-0 cells incubated for 48 hrs by sulforhodamine B assay; details: for CC50: read-out: LC50 (the source's name); summary of the method: as §1
SF-295 [5] = test: Growth inhibition of human SF-295 cells incubated for 48 hrs by sulforhodamine B assay
Summary of the method: (§2)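 NCI DTP 60-line human tumour panel. Dose-response curves were run only for ligands active in the initial 10 µM screen. GI50 (concentration giving 50% of maximal inhibition of proliferation) and TGI (concentration giving total growth inhibition) were derived from these curves.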

DU-145 = test: Growth inhibition of human DU-145 cells assessed as cell growth at 1 uM incubated for 48 hrs by sulforhodamine B assay relative to control; details: read-out: Activity; summary of the method: as §1
SNB-19 [6] = test: Growth inhibition of human SNB-19 cells incubated for 48 hrs by sulforhodamine B assay; summary of the method: as §2
SK-OV-3 = test: Growth inhibition of human SK-OV-3 cells assessed as cell growth at 1 uM incubated for 48 hrs by sulforhodamine B assay relative to control; details: read-out: Activity
IGROV-1 = test: Growth inhibition of human IGROV-1 cells assessed as cell growth at 1 uM incubated for 48 hrs by sulforhodamine B assay relative to control; details: read-out: Activity
OVCAR-8 = test: Growth inhibition of human OVCAR-8 cells assessed as cell growth at 0.1 uM incubated for 48 hrs by sulforhodamine B assay relative to control; details: read-out: Activity
OVCAR-3 [7] = test: Growth inhibition of human OVCAR-3 cells incubated for 48 hrs by sulforhodamine B assay; details: for CC50: read-out: LC50 (the source's name); summary of the method: as §2
SF-539 [8] = test: Growth inhibition of human SF-539 cells assessed as cell growth at 0.1 uM incubated for 48 hrs by sulforhodamine B assay relative to control; details: read-out: Activity
SK-MEL-5 = test: Growth inhibition of human SK-MEL-5 cells assessed as cell growth at 100 uM incubated for 48 hrs by sulforhodamine B assay relative to control; details: read-out: Activity
M14 = test: Growth inhibition of human M14 cells assessed as cell growth at 0.1 uM incubated for 48 hrs by sulforhodamine B assay relative to control; details: read-out: Activity
UACC-257 [9] = test: Growth inhibition of human UACC-257 cells assessed as cell growth at 0.01 uM incubated for 48 hrs by sulforhodamine B assay relative to control; details: read-out: Activity
OVCAR-3 [10] = test: Growth inhibition of human OVCAR-3 cells assessed as cell growth at 1 uM incubated for 48 hrs by sulforhodamine B assay relative to control; details: read-out: Activity
A498 [11] = test: Growth inhibition of human A498 cells assessed as cell growth at 0.01 uM incubated for 48 hrs by sulforhodamine B assay relative to control; details: read-out: Activity; summary of the method: as §1
HT-29 = test: Growth inhibition of human HT-29 cells assessed as cell growth at 0.1 uM incubated for 48 hrs by sulforhodamine B assay relative to control; details: read-out: Activity
NCI-H460 = test: Growth inhibition of human NCI-H460 cells assessed as cell growth at 100 uM incubated for 48 hrs by sulforhodamine B assay relative to control; details: read-out: Activity
UACC-257 [12] = test: Growth inhibition of human UACC-257 cells assessed as cell growth at 1 uM incubated for 48 hrs by sulforhodamine B assay relative to control; details: read-out: Activity
OVCAR-4 = test: Growth inhibition of human OVCAR-4 cells assessed as cell growth at 1 uM incubated for 48 hrs by sulforhodamine B assay relative to control; details: read-out: Activity
COLO 205 [13] = test: Growth inhibition of human COLO 205 cells assessed as cell growth at 100 uM incubated for 48 hrs by sulforhodamine B assay relative to control; details: read-out: Activity; summary of the method: as §1
NCI-H322M = test: Growth inhibition of human NCI-H322M cells assessed as cell growth at 0.01 uM incubated for 48 hrs by sulforhodamine B assay relative to control; details: read-out: Activity
COLO 205 [14] = test: Growth inhibition of human COLO 205 cells assessed as cell growth at 1 uM incubated for 48 hrs by sulforhodamine B assay relative to control; details: read-out: Activity; summary of the method: as §1
UO-31 = test: Growth inhibition of human UO-31 cells assessed as cell growth at 100 uM incubated for 48 hrs by sulforhodamine B assay relative to control; details: read-out: Activity
A549 = test: Growth inhibition of human A549/ATCC cells incubated for 48 hrs by sulforhodamine B assay; details: for CC50: read-out: LC50 (the source's name); summary of the method: as §1
Hs-578T = test: Growth inhibition of human Hs-578T cells assessed as cell growth at 0.01 uM incubated for 48 hrs by sulforhodamine B assay relative to control; details: read-out: Activity
CCRF-CEM [15] = test: Growth inhibition of human CCRF-CEM cells assessed as cell growth at 1 uM incubated for 48 hrs by sulforhodamine B assay relative to control; details: read-out: Activity; summary of the method: as §1
SF-539 [16] = test: Growth inhibition of human SF-539 cells assessed as cell growth at 0.01 uM incubated for 48 hrs by sulforhodamine B assay relative to control; details: read-out: Activity
SNB-19 [17] = test: Growth inhibition of human SNB-19 cells assessed as cell growth at 0.1 uM incubated for 48 hrs by sulforhodamine B assay relative to control; details: read-out: Activity
MDA-MB-231 = test: Growth inhibition of human MDA-MB-231 cells assessed as cell growth at 1 uM incubated for 48 hrs by sulforhodamine B assay relative to control; details: read-out: Activity

## COc1cccc(NC(=O)c2sc3nc4c(cc3c2N)CN(Cc2ccccc2)CC4)c1
ACHN
  growth at 0.01 µM: 97%
A498 [1]
  growth at 1 µM: 79%
A498 [2]
  GI50: 3.82 µM
  TGI: 24.4 µM
  CC50: > 100 µM
T47D
  growth at 0.1 µM: 94%
LOX IMVI
  growth at 0.1 µM: 102%
SNB-75
  growth at 1 µM: 77%
HOP-92
  growth at 0.1 µM: 80%
SF-295 [3]
  growth at 0.1 µM: 90%
CCRF-CEM [4]
  growth at 100 µM: 21%
786-0
  GI50: 3.61 µM
  TGI: 20.8 µM
  CC50: > 100 µM
SF-295 [5]
  GI50: 3.05 µM
  LC50 (concentration killing 50% of cells): 94.3 µM
  TGI: 19.4 µM
DU-145
  growth at 1 µM: 95%
SNB-19 [6]
  GI50: 4.75 µM
  LC50: > 100 µM
  TGI: > 100 µM
SK-OV-3
  growth at 1 µM: 81%
IGROV-1
  growth at 1 µM: 90%
OVCAR-8
  growth at 0.1 µM: 100%
OVCAR-3 [7]
  GI50: 7.53 µM
  TGI: 26.9 µM
  CC50: 79.8 µM
SF-539 [8]
  growth at 0.1 µM: 92%
SK-MEL-5
  growth at 100 µM: -34%
M14
  growth at 0.1 µM: 95%
UACC-257 [9]
  growth at 0.01 µM: 94%
OVCAR-3 [10]
  growth at 1 µM: 82%
A498 [11]
  growth at 0.01 µM: 94%
HT-29
  growth at 0.1 µM: 103%
NCI-H460
  growth at 100 µM: -25%
UACC-257 [12]
  growth at 1 µM: 78%
OVCAR-4
  growth at 1 µM: 78%
COLO 205 [13]
  growth at 100 µM: -16%
NCI-H322M
  growth at 0.01 µM: 101%
COLO 205 [14]
  growth at 1 µM: 92%
UO-31
  growth at 100 µM: -23%
A549
  GI50: 3.79 µM
  TGI: 53.8 µM
  CC50: > 100 µM
Hs-578T
  growth at 0.01 µM: 88%
CCRF-CEM [15]
  growth at 1 µM: 82%
SF-539 [16]
  growth at 0.01 µM: 86%
SNB-19 [17]
  growth at 0.1 µM: 94%
MDA-MB-231
  growth at 1 µM: 78%

## Cc1ccc(NC(=O)c2sc3nc4c(cc3c2N)C(=O)CCC4)cc1C
ACHN
  growth at 0.01 µM: 98%
A498 [1]
  growth at 1 µM: -17%
A498 [2]
  GI50: 0.198 µM
  CC50: > 100 µM
T47D
  growth at 0.1 µM: 97%
LOX IMVI
  growth at 0.1 µM: 98%
SNB-75
  growth at 1 µM: -7%
HOP-92
  growth at 0.1 µM: 72%
SF-295 [3]
  growth at 0.1 µM: 85%
CCRF-CEM [4]
  growth at 100 µM: 10%
786-0
  GI50: 0.614 µM
  TGI: > 100 µM
  CC50: > 100 µM
SF-295 [5]
  GI50: 0.328 µM
  LC50 (concentration killing 50% of cells): > 100 µM
  TGI: > 100 µM
DU-145
  growth at 1 µM: 35%
SNB-19 [6]
  GI50: 0.558 µM
  LC50: > 100 µM
  TGI: > 100 µM
SK-OV-3
  growth at 1 µM: 29%
IGROV-1
  growth at 1 µM: 51%
OVCAR-8
  growth at 0.1 µM: 100%
OVCAR-3 [7]
  GI50: 0.343 µM
  TGI: 1.4 µM
  CC50: > 100 µM
SF-539 [8]
  growth at 0.1 µM: 90%
SK-MEL-5
  growth at 100 µM: -57%
M14
  growth at 0.1 µM: 86%
UACC-257 [9]
  growth at 0.01 µM: 96%
OVCAR-3 [10]
  growth at 1 µM: 3%
A498 [11]
  growth at 0.01 µM: 89%
HT-29
  growth at 0.1 µM: 104%
NCI-H460
  growth at 100 µM: -9%
UACC-257 [12]
  growth at 1 µM: 50%
OVCAR-4
  growth at 1 µM: 42%
COLO 205 [13]
  growth at 100 µM: -56%
NCI-H322M
  growth at 0.01 µM: 93%
COLO 205 [14]
  growth at 1 µM: -13%
UO-31
  growth at 100 µM: 16%
A549
  GI50: 0.673 µM
  TGI: > 100 µM
  CC50: > 100 µM
Hs-578T
  growth at 0.01 µM: 93%
CCRF-CEM [15]
  growth at 1 µM: 7%
SF-539 [16]
  growth at 0.01 µM: 97%
SNB-19 [17]
  growth at 0.1 µM: 88%
MDA-MB-231
  growth at 1 µM: 56%
